In ChEMBL document CHEMBL1153829, “Exploiting chemical libraries, structure, and genomics in the search for kinase inhibitors” (Science, 1998):
Active and inactive are the calls of the source. The calls are words filed in the database; no cut-off is given here.

Tests used:
[1] = target: Cyclin-dependent kinase 1/cyclin B1 (Homo sapiens, UniProt P06493); assay: Inhibition of human cdc2/cyclin B assessed as [32P] incorporation in histone H1 from [gamma32P]ATP; format: protein-complex assay
[2] = tested on: Saccharomyces cerevisiae; assay: Increase in PHO81 mRNA level in delta snq2, delta pdr5 and delta erg6 knock out yeast YRP1 at 25 µM after 2 hrs by high-density oligonucleotide array; format: functional, organism-based; settings: 25 M
Summary of the method: (§1)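 Drug-sensitized S. cerevisiae cultures grown to late logarithmic phase, then exposed to 25 μM inhibitor for 2 h. Polyadenylated mRNA isolated, converted to biotin-labeled cRNA and hybridized to a set of four high-density arrays carrying more than 260,000 25-nucleotide oligomers. Transcripts scored as changed when they shifted more than twofold in triplicate hybridizations for each of two independent experiments.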

[3] = tested on: Saccharomyces cerevisiae; assay: Increase in HSP12 mRNA level in delta snq2, delta pdr5 and delta erg6 knock out yeast YRP1 at 25 µM after 2 hrs by high-density oligonucleotide array; format: functional, organism-based; summary of the method: as §1
[4] = tested on: Saccharomyces cerevisiae; assay: Increase in PCL5 mRNA level in delta snq2, delta pdr5 and delta erg6 knock out yeast YRP1 at 25 µM after 2 hrs by high-density oligonucleotide array; format: functional, organism-based; summary of the method: as §1
[5] = tested on: Saccharomyces cerevisiae; assay: Increase in CTT1 mRNA level in delta snq2, delta pdr5 and delta erg6 knock out yeast YRP1 at 25 µM after 2 hrs by high-density oligonucleotide array; format: functional, organism-based; settings: 25 M; summary of the method: as §1
[6] = tested on: Saccharomyces cerevisiae; assay: Increase in PHO5 mRNA level in delta snq2, delta pdr5 and delta erg6 knock out yeast YRP1 at 25 µM after 2 hrs by high-density oligonucleotide array; format: functional, organism-based; summary of the method: as §1
[7] = tested on: Saccharomyces cerevisiae; assay: Increase in UB14 mRNA level in delta snq2, delta pdr5 and delta erg6 knock out yeast YRP1 at 25 µM after 2 hrs by high-density oligonucleotide array; format: functional, organism-based; summary of the method: as §1
[8] = tested on: Saccharomyces cerevisiae; assay: Increase in PHO84 mRNA level in delta snq2, delta pdr5 and delta erg6 knock out yeast YRP1 at 25 µM after 2 hrs by high-density oligonucleotide array; format: functional, organism-based; summary of the method: as §1
[9] = tested on: Saccharomyces cerevisiae; assay: Increase in PHO8 mRNA level in delta snq2, delta pdr5 and delta erg6 knock out yeast YRP1 at 25 µM after 2 hrs by high-density oligonucleotide array; format: functional, organism-based; summary of the method: as §1
[10] = tested on: Saccharomyces cerevisiae; assay: Increase in YBR296c mRNA level in delta snq2, delta pdr5 and delta erg6 knock out yeast YRP1 at 25 µM after 2 hrs by high-density oligonucleotide array; format: functional, organism-based; settings: 25 M; summary of the method: as §1
[11] = tested on: Saccharomyces cerevisiae; assay: Increase in PHO80 mRNA level in delta snq2, delta pdr5 and delta erg6 knock out yeast YRP1 at 25 µM after 2 hrs by high-density oligonucleotide array; format: functional, organism-based; summary of the method: as §1
[12] = target: T1, Cyclin-dependent kinase 1 (Saccharomyces cerevisiae S288c, UniProt P00546); assay: Inhibition of yeast W303 cdc28 phosphorylation assessed as [32P] incorporation in histone H1 from [gamma32P]ATP by scintillation counting
[13] = target: Cyclin-dependent protein kinase PHO85 (Saccharomyces cerevisiae S288c, UniProt P17157); assay: Inhibition of yeast W303 Pho85 phosphorylation assessed as [32P] incorporation in histone H1 from [gamma32P]ATP by scintillation counting
[14] = target: Serine/threonine-protein kinase KIN28 (Saccharomyces cerevisiae S288c, UniProt P06242); assay: Inhibition of yeast W303 Kin28 phosphorylation assessed as [32P] incorporation in histone H1 from [gamma32P]ATP by scintillation counting
[15] = target: Meiotic mRNA stability protein kinase SSN3 (Saccharomyces cerevisiae S288c, UniProt P39073); assay: Inhibition of yeast W303 Srb10 phosphorylation assessed as [32P] incorporation in histone H1 from [gamma32P]ATP by scintillation counting
[16] = target: Serine/threonine-protein kinase CAK1 (Saccharomyces cerevisiae S288c, UniProt P43568); assay: Inhibition of yeast W303 Cak1 phosphorylation assessed as [32P] incorporation in histone H1 from [gamma32P]ATP by scintillation counting
[17] = tested on: Saccharomyces cerevisiae; assay: Growth inhibition of delta snq2, delta pdr5 and delta erg6 knock out yeast YRP1 after 2 hrs; format: functional
[18] = tested on: Saccharomyces cerevisiae; assay: Growth inhibition of delta snq2, delta pdr5 and delta erg6 knock out yeast YRP1 assessed as induction of uniform arrest morphology; format: functional, organism-based
[19] = tested on: Saccharomyces cerevisiae; assay: Growth inhibition of delta snq2, delta pdr5 and delta erg6 knock out yeast YRP1 assessed as synchronization by FACS analysis; format: functional, organism-based
[20] = tested on: MRC5; assay: Cell cycle arrest in human MRC5 cells assessed as accumulation at G1/S phase at high concentration after 18 hrs by FACS analysis; format: functional, cell-based
[21] = tested on: MRC5; assay: Cell cycle arrest in human MRC5 cells assessed as accumulation at G2/M phase at high concentration after 18 hrs by FACS analysis; format: functional, cell-based
[22] = tested on: MRC5; assay: Cell cycle arrest in human MRC5 cells assessed as accumulation at G1/S phase at low concentration after 18 hrs by FACS analysis; format: functional, cell-based
[23] = target: Protein kinase C gamma type (Homo sapiens, UniProt P05129); assay: Inhibition of human PKCgamma
[24] = target: Protein kinase C delta type (Homo sapiens, UniProt Q05655); assay: Inhibition of human PKCdelta
[25] = target: Protein kinase C epsilon type (Homo sapiens, UniProt Q02156); assay: Inhibition of human PKCepsilon
[26] = target: Protein kinase C eta type (Homo sapiens, UniProt P24723); assay: Inhibition of human PKCeta
[27] = target: Protein kinase C zeta type (Homo sapiens, UniProt Q05513); assay: Inhibition of human PKCzeta
[28] = target: Cyclin-dependent kinase 4/cyclin D1 (Homo sapiens, UniProt P11802); assay: Inhibition of human cdk4/cyclin D1; format: protein-complex assay
[29] = target: Mitogen-activated protein kinase 3 (Homo sapiens, UniProt P27361); assay: Inhibition of human Erk1
[30] = target: c-Jun N-terminal kinase, JNK (Homo sapiens, UniProt P45983+P53779+P45984); assay: Inhibition of human JNK
[31] = target: Protein kinase C alpha type (Homo sapiens, UniProt P17252); assay: Inhibition of human PKCalpha
[32] = target: T2, Protein kinase C beta type (Homo sapiens, UniProt P05771); assay: Inhibition of human PKCbeta1
[33] = target: T2, Protein kinase C beta type; assay: Inhibition of human PKCbeta2
[34] = Inhibition of human cAMP-dependent protein kinase
[35] = Inhibition of human cGMP-dependent protein kinase
[36] = Inhibition of human casein kinase 1
[37] = target: Glycogen synthase kinase-3 beta (Homo sapiens, UniProt P49841); assay: Inhibition of human GSK3-beta
[38] = target: Casein kinase 2 (Homo sapiens, UniProt P67870+P68400+P19784+Q8NEV1); assay: Inhibition of human casein kinase 2; format: protein assay
[39] = Inhibition of human Raf kinase
[40] = Inhibition of human v-abl
[41] = target: T3, Cdc2 (Patiria pectinifera, UniProt Q17066); assay: Inhibition of starfish cdc2/cyclin B assessed as [32P] incorporation in histone H1 from 150 µM [gamma32P]ATP
[42] = target: T3, Cdc2; assay: Inhibition of starfish cdc2/cyclin B assessed as [32P] incorporation in histone H1 from 1.5 mM [gamma32P]ATP
[43] = target: T4, Cyclin-dependent kinase 2 (Homo sapiens, UniProt P24941); assay: Inhibition of human cdk2/cyclin A
[44] = target: T4, Cyclin-dependent kinase 2; assay: Inhibition of human cdk2/cyclin E
[45] = target: Cyclin-dependent kinase 5/CDK5 activator 1 (Homo sapiens, UniProt Q00535); assay: Inhibition of human cdk5/p35; format: protein-complex assay
[46] = target: Insulin receptor (Homo sapiens, UniProt P06213); assay: Inhibition of human insulin receptor
[47] = target: T1, Cyclin-dependent kinase 1; assay: Inhibition of Saccharomyces cerevisiae cdc28
[48] = Growth inhibition human NCI60 cells; format: functional
[49] = tested on: KM12; assay: Growth inhibition human KM12 cells; format: functional
[50] = tested on: NCI-H522; assay: Growth inhibition human NCI-H522 cells; format: functional

T2 sequence (P05771 whole entry): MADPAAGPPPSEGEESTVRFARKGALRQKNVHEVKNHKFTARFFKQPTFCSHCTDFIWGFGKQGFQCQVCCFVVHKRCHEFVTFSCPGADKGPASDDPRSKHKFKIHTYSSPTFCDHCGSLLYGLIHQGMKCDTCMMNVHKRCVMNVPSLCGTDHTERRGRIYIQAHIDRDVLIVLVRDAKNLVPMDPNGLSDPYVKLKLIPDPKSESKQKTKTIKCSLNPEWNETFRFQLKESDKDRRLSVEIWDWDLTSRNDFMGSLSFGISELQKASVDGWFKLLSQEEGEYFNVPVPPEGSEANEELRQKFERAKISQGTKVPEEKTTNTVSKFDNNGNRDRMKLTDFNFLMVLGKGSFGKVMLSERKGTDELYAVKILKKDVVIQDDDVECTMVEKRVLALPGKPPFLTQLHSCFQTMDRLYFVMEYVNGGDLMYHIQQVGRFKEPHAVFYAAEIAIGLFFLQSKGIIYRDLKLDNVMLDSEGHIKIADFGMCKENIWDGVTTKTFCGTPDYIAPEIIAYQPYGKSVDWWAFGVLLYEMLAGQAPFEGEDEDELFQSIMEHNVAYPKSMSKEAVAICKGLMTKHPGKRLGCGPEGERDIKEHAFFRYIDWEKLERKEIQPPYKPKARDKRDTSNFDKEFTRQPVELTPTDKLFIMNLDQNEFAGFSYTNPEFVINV
Sequence of Protein kinase C eta type (P24723 whole entry): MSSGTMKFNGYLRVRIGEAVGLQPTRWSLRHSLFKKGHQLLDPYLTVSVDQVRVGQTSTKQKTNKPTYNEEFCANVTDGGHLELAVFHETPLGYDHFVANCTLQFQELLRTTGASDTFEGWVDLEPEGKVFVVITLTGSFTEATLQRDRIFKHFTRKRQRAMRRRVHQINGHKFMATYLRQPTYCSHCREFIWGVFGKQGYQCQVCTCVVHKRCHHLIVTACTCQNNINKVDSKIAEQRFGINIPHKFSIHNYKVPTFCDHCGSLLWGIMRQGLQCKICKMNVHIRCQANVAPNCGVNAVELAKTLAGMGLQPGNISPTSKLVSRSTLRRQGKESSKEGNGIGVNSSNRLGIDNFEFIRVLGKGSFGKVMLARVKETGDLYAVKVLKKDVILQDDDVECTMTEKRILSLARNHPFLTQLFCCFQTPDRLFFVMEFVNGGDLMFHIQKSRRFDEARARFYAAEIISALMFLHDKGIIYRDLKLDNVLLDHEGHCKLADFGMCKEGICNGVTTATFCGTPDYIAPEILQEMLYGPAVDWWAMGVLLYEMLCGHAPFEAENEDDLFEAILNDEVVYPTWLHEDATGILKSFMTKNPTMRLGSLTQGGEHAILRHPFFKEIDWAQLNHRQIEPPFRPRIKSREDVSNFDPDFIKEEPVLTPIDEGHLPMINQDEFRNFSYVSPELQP
Sequence of Cyclin-dependent kinase 4/cyclin D1 (P11802 whole entry): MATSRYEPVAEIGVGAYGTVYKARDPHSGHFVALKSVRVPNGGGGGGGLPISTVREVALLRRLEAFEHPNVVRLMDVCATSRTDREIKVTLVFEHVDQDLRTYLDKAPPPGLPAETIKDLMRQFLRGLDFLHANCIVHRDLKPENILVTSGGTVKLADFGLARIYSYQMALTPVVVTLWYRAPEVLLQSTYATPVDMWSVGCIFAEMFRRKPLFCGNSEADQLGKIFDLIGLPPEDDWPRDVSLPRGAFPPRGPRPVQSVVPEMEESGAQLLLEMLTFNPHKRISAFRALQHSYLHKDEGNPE
Sequence of Cyclin-dependent kinase 4/cyclin D1 (P24385 whole entry, further chain): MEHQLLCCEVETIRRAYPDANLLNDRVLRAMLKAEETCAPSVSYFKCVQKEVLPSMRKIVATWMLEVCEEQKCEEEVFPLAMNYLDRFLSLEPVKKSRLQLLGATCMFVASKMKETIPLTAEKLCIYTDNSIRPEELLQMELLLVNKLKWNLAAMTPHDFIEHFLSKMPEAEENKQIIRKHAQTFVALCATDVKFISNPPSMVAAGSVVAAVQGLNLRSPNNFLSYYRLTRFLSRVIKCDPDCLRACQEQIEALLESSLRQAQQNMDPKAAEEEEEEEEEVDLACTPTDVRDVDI
Sequence of Glycogen synthase kinase-3 beta (P49841 whole entry): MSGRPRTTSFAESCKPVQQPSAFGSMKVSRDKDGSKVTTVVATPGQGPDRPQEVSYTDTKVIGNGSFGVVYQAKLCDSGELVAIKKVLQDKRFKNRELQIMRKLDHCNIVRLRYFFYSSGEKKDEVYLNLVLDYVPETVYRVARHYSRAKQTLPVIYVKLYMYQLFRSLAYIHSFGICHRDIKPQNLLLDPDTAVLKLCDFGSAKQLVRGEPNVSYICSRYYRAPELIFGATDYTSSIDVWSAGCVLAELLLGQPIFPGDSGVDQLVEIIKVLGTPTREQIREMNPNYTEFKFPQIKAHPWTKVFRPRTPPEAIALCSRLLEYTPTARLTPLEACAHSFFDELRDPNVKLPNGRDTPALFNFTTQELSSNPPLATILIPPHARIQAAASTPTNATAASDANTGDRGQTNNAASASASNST
Sequence of Protein kinase C zeta type (Q05513 whole entry): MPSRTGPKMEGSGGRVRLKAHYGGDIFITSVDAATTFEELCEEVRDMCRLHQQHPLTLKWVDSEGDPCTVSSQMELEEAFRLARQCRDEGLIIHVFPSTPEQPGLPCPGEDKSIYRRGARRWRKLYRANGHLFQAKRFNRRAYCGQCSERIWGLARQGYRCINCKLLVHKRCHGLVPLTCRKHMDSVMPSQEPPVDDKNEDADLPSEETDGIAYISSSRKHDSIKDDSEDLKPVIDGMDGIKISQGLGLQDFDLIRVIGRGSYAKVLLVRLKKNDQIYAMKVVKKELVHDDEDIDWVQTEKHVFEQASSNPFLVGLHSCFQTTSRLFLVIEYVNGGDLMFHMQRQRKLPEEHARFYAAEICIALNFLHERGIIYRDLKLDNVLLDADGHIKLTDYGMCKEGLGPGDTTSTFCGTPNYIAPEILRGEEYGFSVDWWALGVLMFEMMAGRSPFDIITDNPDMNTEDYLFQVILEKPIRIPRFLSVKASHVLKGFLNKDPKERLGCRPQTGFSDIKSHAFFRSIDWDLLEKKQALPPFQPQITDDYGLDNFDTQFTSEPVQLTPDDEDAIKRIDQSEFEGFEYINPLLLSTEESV
Sequence of Protein kinase C delta type (Q05655 whole entry): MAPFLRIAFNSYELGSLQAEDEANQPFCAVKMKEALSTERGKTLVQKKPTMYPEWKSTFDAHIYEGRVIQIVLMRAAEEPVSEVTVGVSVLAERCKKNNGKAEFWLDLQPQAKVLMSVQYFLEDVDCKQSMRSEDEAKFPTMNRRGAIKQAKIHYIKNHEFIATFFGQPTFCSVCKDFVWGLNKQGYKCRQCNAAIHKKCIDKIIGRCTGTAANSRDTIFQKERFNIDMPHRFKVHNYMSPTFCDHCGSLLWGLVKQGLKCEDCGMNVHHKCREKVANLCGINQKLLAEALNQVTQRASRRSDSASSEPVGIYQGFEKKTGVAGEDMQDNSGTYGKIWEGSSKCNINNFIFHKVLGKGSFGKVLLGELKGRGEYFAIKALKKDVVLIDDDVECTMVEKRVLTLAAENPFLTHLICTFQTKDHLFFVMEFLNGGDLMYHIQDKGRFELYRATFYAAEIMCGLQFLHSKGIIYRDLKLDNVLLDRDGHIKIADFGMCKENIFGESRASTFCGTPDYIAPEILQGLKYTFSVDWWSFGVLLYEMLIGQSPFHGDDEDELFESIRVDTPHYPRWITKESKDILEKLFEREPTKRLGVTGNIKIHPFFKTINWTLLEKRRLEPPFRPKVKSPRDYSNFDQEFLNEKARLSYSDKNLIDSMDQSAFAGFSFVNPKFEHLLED
T3 sequence (Q17066 whole entry): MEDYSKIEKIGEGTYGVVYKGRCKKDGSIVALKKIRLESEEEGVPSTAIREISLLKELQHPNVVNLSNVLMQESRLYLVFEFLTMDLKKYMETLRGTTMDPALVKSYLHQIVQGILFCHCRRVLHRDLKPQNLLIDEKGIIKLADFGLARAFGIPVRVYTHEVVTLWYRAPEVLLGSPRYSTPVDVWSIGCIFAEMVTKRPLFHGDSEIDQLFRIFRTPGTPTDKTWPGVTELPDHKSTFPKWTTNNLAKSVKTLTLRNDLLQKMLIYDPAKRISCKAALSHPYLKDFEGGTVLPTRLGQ
Sequence of Mitogen-activated protein kinase 3 (P27361 whole entry): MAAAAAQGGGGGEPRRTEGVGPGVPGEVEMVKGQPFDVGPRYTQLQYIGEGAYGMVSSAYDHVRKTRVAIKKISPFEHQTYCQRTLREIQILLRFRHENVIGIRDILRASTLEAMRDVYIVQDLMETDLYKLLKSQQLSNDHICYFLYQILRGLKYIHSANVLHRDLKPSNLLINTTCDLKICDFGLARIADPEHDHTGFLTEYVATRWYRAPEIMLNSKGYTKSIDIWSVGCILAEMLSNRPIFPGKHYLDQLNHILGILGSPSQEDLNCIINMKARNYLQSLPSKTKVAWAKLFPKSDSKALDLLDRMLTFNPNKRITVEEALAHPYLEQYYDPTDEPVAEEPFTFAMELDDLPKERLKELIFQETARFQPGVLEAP

SMILES	IC50 [23]	IC50 [24]	IC50 [25]	IC50 [26]	IC50 [27]	IC50 [28]	IC50 [29]	IC50 [30]	IC50 [31]	IC50 [32]	IC50 [33]	IC50 [34]	IC50 [35]	IC50 [36]	IC50 [37]	IC50 [38]	IC50 [39]	IC50 [40]	also measured
CC(C)n1cnc2c(Nc3cccc(Cl)c3)nc(NCCO)nc21	–	–	–	–	–	–	–	–	–	–	–	–	–	–	–	–	–	–	IC50 [1]: 0.34 µM
CC(C)n1cnc2c(N(C)c3cccc(Cl)c3)nc(NCCO)nc21	–	–	–	–	–	–	–	–	–	–	–	–	–	–	–	–	–	–	Activity [2]: inactive; Activity [3]: inactive; Activity [4]: inactive; Activity [5]: inactive; Activity [6]: inactive; Activity [7]: inactive; Activity [8]: inactive; Activity [9]: inactive; Activity [10]: inactive; Activity [11]: inactive; IC50 [12]: > 500 µM; IC50 [13]: > 500 µM; IC50 [14]: > 500 µM; IC50 [15]: > 500 µM; IC50 [16]: > 500 µM; GI50 [17]: 200 µM; Activity [18]: inactive; Activity [19]: inactive
COc1ccc(CNc2nc(N(CCO)CCO)nc3c2ncn3C(C)C)cc1	–	–	–	–	–	–	–	–	–	–	–	–	–	–	–	–	–	–	Activity [20]: Active; Activity [21]: Active; Activity [22]: Active
CC(C)[C@H](CO)Nc1nc(Nc2ccc(C(=O)O)c(Cl)c2)c2ncn(C(C)C)c2n1 [PURVALANOL B]	> 100 µM	> 100 µM	> 100 µM	> 100 µM	> 100 µM	> 10 µM	3.33 µM	> 10 µM	> 100 µM	> 100 µM	> 100 µM	3.8 µM	> 100 µM	> 3.33 µM	> 10 µM	> 10 µM	> 10 µM	> 100 µM	–
CC(C)[C@H](CO)Nc1nc(Nc2cccc(Cl)c2)c2ncn(C(C)C)c2n1 [PURVALANOLA]	> 10 µM	> 100 µM	> 100 µM	> 100 µM	> 100 µM	0.85 µM	9 µM	> 1 µM	> 10 µM	> 10 µM	> 10 µM	9 µM	> 10 µM	> 3.33 µM	> 10 µM	> 10 µM	> 1 µM	> 10 µM	IC50 [41]: 0.04 µM; IC50 [42]: 0.5 µM; IC50 [43]: 0.07 µM; IC50 [44]: 0.035 µM; IC50 [45]: 0.075 µM; IC50 [46]: 5 µM; IC50 [47]: 0.08 µM; GI50 [48]: 2 µM; GI50 [49]: 0.076 µM; GI50 [50]: 0.347 µM
